Measured values: ChEMBL document CHEMBL1142410, “Stagonolides B-F, nonenolides produced by Stagonospora cirsii, a potential mycoherbicide of Cirsium arvense” (J Nat Prod, 2008)

Assays:
Assay type in all cases: functional
Sonchus arvensis = test: Phytotoxicity against Sonchus arvensis at 1 mg/ml by leaf disk puncture assay
In short: (§1)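 Leaf disks wounded centrally with a needle, kept on moistened filter paper in closed boxes. Compound dissolved in MeOH, diluted with distilled water to 1 mg/mL final (2% v/v MeOH; MeOH-only control); 10 μL drop applied at the wound. Incubated 48 h under cycles of 8 h dark at 20 °C and 16 h light at 24 °C; necrotic area then measured.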

Colpoda steinii = test: Phytotoxicity against Colpoda stenii at 0.05 mg/ml after 3 hrs; conditions: Colpoda steini, in the assay text read “Zootoxicity” for “Phytotoxicity”
In short: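 Dried Colpoda steinii culture (~5000 cells per mL) revived in Lozina-Lozinskogo medium, 24 h at 25 °C. Compound in 4% EtOH mixed 1:1 v/v with the suspension, 0.05 mg/mL final; 4% EtOH control. Immobile cells (%) counted over 3–180 min. Full immobilisation within 3 min scored as strong toxicity; loss of motility at ≥180 min scored as medium.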

Cirsium arvense = test: Phytotoxicity against Cirsium arvense at 1 mg/ml by leaf disk puncture assay; in short: as §1

With C[C@@H]1C[C@H](O)/C=C/[C@@H](O)CCC(=O)O1 the Activity (Sonchus arvensis) was “Not toxic”, the Activity (Colpoda steinii) was “Not toxic” and the Activity (Cirsium arvense) was “Not toxic”.

CCC[C@H]1OC(=O)CCC/C=C/C(=O)[C@@H]1O was tested, and the Activity (Sonchus arvensis) was “Toxic”, the Activity (Colpoda steinii) was “Not toxic” and the Activity (Cirsium arvense) was “Toxic”.

With C[C@@H]1CC[C@@H](O)/C=C/C=C\C(=O)O1 the Activity (Sonchus arvensis) was “Not toxic” and the Activity (Cirsium arvense) was “Not toxic”.

With CCC[C@H]1OC(=O)CC[C@@H](O)/C=C/[C@H](O)[C@@H]1O the Activity (Sonchus arvensis) was “Not toxic” and the Activity (Cirsium arvense) was “Not toxic”.

With C[C@@H]1C/C=C/[C@@H](O)CCCC(=O)O1 the Activity (Sonchus arvensis) was “Not toxic” and the Activity (Cirsium arvense) was “Not toxic”.

In the case of C[C@@H]1OC(=O)CC[C@H](O)/C=C/[C@@H]2O[C@H]12, the Activity (Sonchus arvensis) is reported as “Not toxic” and the Activity (Cirsium arvense) is reported as “Not toxic”.
